Activity calls are given as the source filed them. The calls are words filed in the database; no cut-off is given here.
What was measured:
[1] = target: GABA-A receptor; anion channel; test: Displacement of [3H]-muscimol from rat cortical synaptic membrane GABAA receptor assessed as inhibition constant by microscint-scintillation method; type: cell membranes, Cortex
Summary of the method: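 Rat cortical synaptic membranes, washed repeatedly in 50 mM Tris-HCl pH 7.4, 70–80 μg protein. Incubated at 0 °C with 5 nM [3H]-muscimol (final) and a range of test concentrations, then filtered and counted by scintillation. Nonspecific binding defined with 1.0 mM GABA. IC50 converted to Ki by Cheng–Prusoff, triplicate, three independent experiments.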

CD4+ve Th [2] = test: Induction of cell proliferation of human CD4+ve Th cells at 100 uM measured after 96 hrs by flow cytometry analysis relative to control; type: functional
Summary of the method: (§1)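 Rescue format on human PBMC. Cells were CFSE-labelled (5 μM), stimulated with anti-CD3 OKT3 at 100 pg/mL, and treated with alprazolam 33 μM plus test agent at 100 μM. Culture ran 96 h. Proliferating CD4+ and CD8+ T cell percentages were measured by flow cytometry. Vehicle controls (methanol, DMSO) were included. n≥6 independent experiments; one-way ANOVA with Tukey.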

[3] = Induction of cell proliferation of human CD8-positive T cells at 100 uM measured after 96 hrs by flow cytometry analysis relative to control; type: functional; summary of the method: as §1
CD4+ve Th [4] = test: Antiproliferative activity against mouse CD4+ve Th cells at 100 uM measured after 48 hrs by flow cytometry analysis; type: functional, cell-based
Summary of the method: (§2)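 Splenocytes came from female wild-type BALB/c mice and were red-cell lysed. They were labelled with 5 μM CFSE for 10 min at room temperature and activated with soluble anti-mouse CD3 (145.2C11) at 33 ng/mL. Culture ran 48 h in RPMI with 10% FCS and 2 μM 2-mercaptoethanol. Percent proliferating CD4+ and CD8+ cells was read by flow cytometry. n≥6 independent experiments; one-way ANOVA with Tukey.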

CD8-positive T cell = test: Antiproliferative activity against mouse CD8-positive T cells at 100 uM measured after 48 hrs by flow cytometry analysis; type: functional, cell-based; summary of the method: as §2
[5] = Antiproliferative activity against human CD4+ve T cells at 33 uM measured after 96 hrs by flow cytometry analysis relative to control; type: functional, CD4+ve Th
Summary of the method: (§3)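 Human PBMC were isolated from leukocyte cones by density gradient centrifugation and frozen. After overnight high-density culture at 1×10^7 cells/ml, cells were labelled with 5 μM CFSE for 10 min at room temperature and stimulated with soluble anti-CD3 (OKT3) at 100 pg/mL. Culture ran 96 h. Proliferating CD4+ and CD8+ cells were scored by CFSE flow cytometry against a PBS control. n≥6 independent experiments; one-way ANOVA with Tukey.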

[6] = Antiproliferative activity against human CD8-positive T cells at 33 uM measured after 96 hrs by flow cytometry analysis relative to control; type: functional, CD8-positive T cell; summary of the method: as §3

Structure (SMILES)	Ki [1] [µM]	also measured
O=C(c1ccc(OCc2ccccc2)cc1)N1CCC2(CCNCC2)CC1	1	
C[N+]1(C)CCc2cc3c(cc2[C@H]1[C@@H]1OC(=O)c2c1ccc1c2OCO1)OCO3.[I-]		Activity (CD4+ve Th [2]): 20%; Activity [3]: 20%
O=C(c1cccc(OCc2ccccc2)c1)N1CCC2(CCNCC2)CC1	1	
Cc1cccc(CN2CCC3(CCNCC3)CC2)c1	> 200	
O=C(c1cccc([N+](=O)[O-])c1)N1CCC2(CCNCC2)CC1	1.5	
Nc1cccc(C(=O)N2CCC3(CCNCC3)CC2)c1	1.2	
O=C(c1ccccc1Br)N1CCC2(CCNCC2)CC1	2.7	
CC(=O)N1CCC2(CCNCC2)CC1	> 100	
Cc1nnc2n1-c1ccc(Cl)cc1C(c1ccccc1)=NC2 [ALPRAZOLAM]		Activity (CD4+ve Th [4]): Active; Activity (CD8-positive T cell): Active; Activity [5]: 35.7%; Activity [6]: 34.8%
O=C(c1ccc(O)cc1)N1CCC2(CCNCC2)CC1	0.86	pKi [1]: 6.08
O=C(c1ccc([N+](=O)[O-])cc1)N1CCC2(CCNCC2)CC1	9.4	
COC(=O)N1CCC2(CCNCC2)CC1	37	
Brc1ccc(CN2CCC3(CCNCC3)CC2)cc1	27	
Cc1ccccc1C(=O)N1CCC2(CCNCC2)CC1	4.2	
O=C(c1cccc(OCc2cccs2)c1)N1CCC2(CCNCC2)CC1	1	
O=C(c1cccc(Br)c1)N1CCC2(CCNCC2)CC1	0.3	
Nc1ccc(C(=O)N2CCC3(CCNCC3)CC2)cc1	0.71	pKi [1]: 6.16
O=C(c1ccccc1)N1CCC2(CCNCC2)CC1	1.4	
O=C(c1ccc(Br)cc1)N1CCC2(CCNCC2)CC1	0.23	
O=C(c1ccc(C(F)(F)F)cc1)N1CCC2(CCNCC2)CC1	2.2	
O=C(c1cccc(O)c1)N1CCC2(CCNCC2)CC1	0.34	pKi [1]: 6.49

— ChEMBL document CHEMBL5096209, “Structure-Activity Studies of 3,9-Diazaspiro[5.5]undecane-Based γ-Aminobutyric Acid Type A Receptor Antagonists with Immunomodulatory Effect” (J Med Chem, 2021)
